# Laboratory results taken from ChEMBL document CHEMBL4190338, “1-Benzyl-3-aryl-2-thiohydantoin Derivatives as New Anti-Trypanosoma brucei Agents: SAR and in Vivo Efficacy” (ACS Med Chem Lett, 2017).
# Experiments:
# [1] = Cytotoxicity against human CRL8155 cells assessed as growth inhibition after 48 hrs by Alamar blue assay; type: cell-based
# Method in brief: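 Serial 3-fold dilutions in quadruplicate, 48 h, AlamarBlue read-out. Inhibition relative to untreated cells after subtracting a 50 µM quinacrine background. EC50 by nonlinear regression.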
# [2] = test system: Trypanosoma brucei brucei; assay: Antitrypanosomal activity against Trypanosoma brucei brucei BF427 measured after 48 hrs by Alamar blue assay; type: functional, organism-based; details: BF427, 48 h
# Method in brief: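 Bloodstream T. brucei BF427 cultured in HMI-9 medium. Exposed to serial 3-fold compound dilutions in triplicate, read with Alamar Blue at 48 h. Pentamidine isethionate control in every assay.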
# Cytochrome P450 3A4 = Cytochrome P450 3A4 (Homo sapiens, UniProt P08684); assay: Inhibition of CYP3A4 (unknown origin); type: ADME
# Cytochrome P450 3A4, sequence (P08684 whole entry): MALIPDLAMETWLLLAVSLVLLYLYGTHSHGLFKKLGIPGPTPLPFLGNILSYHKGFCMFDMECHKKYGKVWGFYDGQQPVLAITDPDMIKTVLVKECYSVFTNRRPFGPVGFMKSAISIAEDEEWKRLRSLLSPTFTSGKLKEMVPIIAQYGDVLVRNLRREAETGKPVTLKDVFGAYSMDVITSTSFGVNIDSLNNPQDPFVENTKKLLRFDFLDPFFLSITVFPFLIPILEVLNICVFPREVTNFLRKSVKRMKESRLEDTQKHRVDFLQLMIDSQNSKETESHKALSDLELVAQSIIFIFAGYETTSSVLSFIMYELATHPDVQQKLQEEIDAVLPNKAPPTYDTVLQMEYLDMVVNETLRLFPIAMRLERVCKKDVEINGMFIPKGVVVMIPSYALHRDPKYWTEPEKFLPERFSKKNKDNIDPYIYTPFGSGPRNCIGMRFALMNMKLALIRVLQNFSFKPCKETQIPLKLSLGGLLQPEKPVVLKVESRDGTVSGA
# Mus musculus [3] = assay: AUC in mouse at 50 mg/kg, po administered as single dose measured 24 hrs post dose by liquid chromatography/tandem mass spectrometric analysis; type: ADME, organism-based; details: in vivo
# Method in brief: (§1)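 Single oral dose of 50 mg/kg to mice in Phosal 53 MCT (60%)/PEG400 (30%)/ethanol (10%). Tail blood collected at 0.5, 1, 2, 4, 6, 8 and 24 h post dose and spotted onto DMPK cards. Punched dried blood spot disks extracted with acetonitrile, quantified by LC-MS/MS.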
# [4] = test system: Trypanosoma brucei rhodesiense; assay: Antitrypanosomal activity against trypomastigote form of Trypanosoma brucei rhodesiense STIB900 infected in mouse assessed as cure rate at 50 mg/kg administered via oral gavage bid from day 2 to 5 post infection measured 3 times per week for first month and weekly up to 60 days by microscopic method relative to control; type: functional
# [5] = Protein binding in Swiss Webster mouse plasma at 2 uM after 8 hrs by microdialysis based liquid chromatography/tandem mass spectrometric analysis; type: ADME, cell-free
# Method in brief: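 Compound at 2 µM in 50% pooled female Swiss Webster mouse plasma (lithium heparin) with 10X PBS, dialysed against blank 10X PBS in triplicate chambers of a microdialysis device. Incubation at 37 °C, 5% CO2 overnight or ≥8 h with shaking. Centrifuged 3000 rcf 15 min; supernatants concentrated, LC-MS/MS. Propranolol control.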
# [6] = Solubility in phosphate buffered saline at pH 7.4 at 50 uM incubated overnight by liquid chromatography/tandem mass spectrometric analysis; type: physicochemical; details: buffer, pH 7.4, 50 µM
# Method in brief: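 Compound at 50 µM in 1X PBS adjusted to pH 7.4, shaken overnight at 37 °C, then centrifuged 13500 rpm for 15 min at room temperature. Duplicate supernatant aliquots analysed by LC-MS/MS.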
# Mus musculus [7] = assay: Cmax in mouse at 50 mg/kg, po administered as single dose measured 24 hrs post dose by liquid chromatography/tandem mass spectrometric analysis; type: ADME, organism-based; parameters: dose 50 mg/kg, route oral; details: in vivo; method in brief: as §1
# [8] = Ratio of drug level in mouse brain to plasma at 5 mg/kg, ip administered as single dose measured 1 hr post dose by liquid chromatography/tandem mass spectrometric analysis; type: ADME, organism-based
# Method in brief: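 Single IP injection of 5 mg/kg in 5% DMSO/7% Tween80/3% EtOH in 0.9% saline. At 1 h, plasma and brains collected; brains homogenized in water. Vehicle-injected mice (n=3) supplied matrix for standard curves. LC-MS/MS quantitation, with brain levels corrected for 3% v/w residual blood.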
# [9] = Half life in mouse liver microsomes at 1.5 uM by liquid chromatography/tandem mass spectrometric analysis; type: ADME, microsome
# Method in brief: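 Pooled mouse liver microsomes at 0.5 mg/ml with compound at 1.5 µM final, in duplicate. Quenched with acetonitrile at 0, 5, 10, 15, 30 and 60 min, analysed by LC-MS/MS. Testosterone and dextromethorphan run as controls.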
SMILES,CC50 [1],EC50 [2],further results
CN(C)c1ccc(N2C(=O)CN(Cc3ccc(F)cc3Cl)C2=S)cc1Cl,> 50 µM,0.002 µM,–
N=C(N)c1ccc(OCCCCCOc2ccc(C(=N)N)cc2)cc1,–,0.00115 µM,–
COc1cc(N2C(=O)CN(Cc3ccc(F)cc3C(F)(F)F)C2=S)ccc1N(C)C,> 50 µM,0.028 µM,–
O=C1CN(Cc2ccccc2)C(=S)N1c1ccc(Cl)cc1,–,> 10 µM,–
COc1ccc(N2C(=O)CN(Cc3ccccc3)C2=S)cc1,–,> 10 µM,–
CN(C)c1ccc(N2C(=O)CN(Cc3ccc(F)cc3C(F)(F)F)C2=S)cc1Cl,> 50 µM,0.022 µM,–
O=C1CN(Cc2ccc(F)cc2)C(=S)N1c1ccc(N2CCCC2)c(Cl)c1,> 50 µM,0.027 µM,–
O=C1CN(Cc2ccc(F)cc2F)C(=S)N1c1ccc(N2CCCC2)c(Cl)c1,> 50 µM,0.01 µM,–
COc1cc(N2C(=O)CN(Cc3ccc(F)cc3Cl)C2=S)ccc1N(C)C,> 50 µM,0.0019 to 0.002 µM,IC50 (Cytochrome P450 3A4): 7.76 µM; AUC (Mus musculus [3]): 750 µmol·min/L; Activity [4]: 100%; PPB [5]: 96.3%; solubility [6]: 4.1 µM; Cmax (Mus musculus [7]): 2.5 µM; BPR [8]: 1.68
COc1ccc(N2C(=O)CN(Cc3ccc(C#N)cc3)C2=S)cc1Cl,–,17.8 µM,–
COc1ccc(N2C(=O)CN(Cc3ccc(C(F)(F)F)cc3)C2=S)cc1Cl,–,> 20 µM,–
COc1ccc(N2C(=O)CN(Cc3ccccc3)C2=S)c(OC)c1,–,0.637 µM,–
COc1ccc(N2C(=O)CN(Cc3ccc(F)cc3OC)C2=S)cc1Cl,–,0.191 µM,–
CN(C)c1ccc(N2C(=O)CN(Cc3ccc(F)cc3F)C2=S)cc1F,> 50 µM,0.028 µM,–
CN(C)c1ccc(N2C(=O)CN(Cc3ccc(F)cc3[N+](=O)[O-])C2=S)cc1Cl,> 50 µM,0.019 µM,–
COC(=O)c1ccc(CN2CC(=O)N(c3ccc(OC)c(Cl)c3)C2=S)cc1,–,> 20 µM,–
COc1ccc(N2C(=O)CN(Cc3ccc(F)cc3F)C2=S)cc1Cl,–,0.063 µM,–
COc1cc(N2C(=O)CN(Cc3ccccc3)C2=S)ccc1N(C)C,–,0.013 µM,–
CN(C)c1ccc(N2C(=O)CN(Cc3ccccc3)C2=S)cc1,–,1.5 µM,–
COc1ccc(N2C(=O)CN(Cc3cccnc3)C2=S)cc1Cl,–,3 µM,–
CN(C)c1ccc(N2C(=O)CN(Cc3ccc(F)c(F)c3)C2=S)cc1Cl,> 50 µM,0.013 µM,–
COc1ccc(CN2CC(=O)N(c3ccc(OC)c(Cl)c3)C2=S)cc1,–,> 20 µM,–
COc1cccc(N2C(=O)CN(Cc3ccccc3)C2=S)c1,–,> 10 µM,–

SMILES,CC50 [1],EC50 [2],further results
COc1ccc(N2C(=O)CN(Cc3ccc(F)cc3[N+](=O)[O-])C2=S)cc1Cl,–,0.35 µM,–
CN(C)c1ccc(N2C(=O)CN(Cc3ccc(F)cc3)C2=S)cc1Cl,39 µM,0.003 to 0.0032 µM,AUC (Mus musculus [3]): 1376 µmol·min/L; Activity [4]: 100%; PPB [5]: 88.8%; solubility [6]: 2.1 µM; Cmax (Mus musculus [7]): 2.1 µM; t1/2 [9]: 15 min; BPR [8]: 0.74
COc1ccc(N2C(=O)CN(Cc3ccc(Cl)cc3)C2=S)cc1Cl,–,0.853 µM,–
COc1cc(N2C(=O)CN(Cc3ccc(F)cc3F)C2=S)ccc1N(C)C,> 50 µM,0.006 µM,–
O=C1CN(Cc2ccccc2)C(=S)N1c1cc(C(F)(F)F)cc(C(F)(F)F)c1,–,> 10 µM,–
CN(C)c1ccc(N2C(=O)CN(Cc3ccc(F)cc3F)C2=S)cc1Cl,> 50 µM,0.004 µM,–
COc1ccc(N2C(=O)CN(Cc3cccc(F)c3)C2=S)cc1Cl,–,0.968 µM,–
COc1ccc(N2C(=O)CN(Cc3ccccc3)C2=S)cc1N(C)C,–,0.431 µM,–
CN(C)c1ccc(N2C(=O)CN(Cc3ccccc3)C2=S)cc1F,–,0.125 µM,–
COc1cc(N2C(=O)CN(Cc3ccc(F)c(F)c3)C2=S)ccc1N(C)C,> 50 µM,0.028 µM,–
COc1ccc(N2C(=O)CN(Cc3ccccc3)C2=S)cc1Cl,–,0.346 µM,–
CC(=O)c1ccc(N2C(=O)CN(Cc3ccccc3)C2=S)cc1,–,> 10 µM,–
COc1cc(N2C(=O)CN(Cc3ccc(F)cc3[N+](=O)[O-])C2=S)ccc1N(C)C,> 50 µM,0.044 µM,–
CN(C)c1ccc(N2C(=O)CN(Cc3ccc(F)cc3Cl)C2=S)cc1F,> 50 µM,0.015 µM,–
O=C1CN(Cc2ccccc2)C(=S)N1c1ccccc1Cl,–,> 20 µM,–
COc1ccc(N2C(=O)CN(Cc3ccc(F)cc3C(F)(F)F)C2=S)cc1OC,> 50 µM,0.037 µM,–
COc1cc(N2C(=O)CN(Cc3ccc(F)cc3)C2=S)ccc1N(C)C,> 50 µM,0.007 µM,–
O=C1CN(Cc2ccccc2)C(=S)N1c1cccc(Cl)c1,–,> 20 µM,–
COc1ccc(Cl)cc1N1C(=O)CN(Cc2ccccc2)C1=S,–,> 10 µM,–
COc1ccc(N2C(=O)CN(Cc3ccc(F)c(C#N)c3)C2=S)cc1Cl,–,> 20 µM,–
O=C1CN(Cc2ccccc2)C(=S)N1c1ccc(F)cc1,–,> 10 µM,–
O=C1CN(Cc2ccccc2)C(=S)N1c1ccccc1,–,> 10 µM,–
CC(C)c1ccc(N2C(=O)CN(Cc3ccccc3)C2=S)cc1,–,> 10 µM,–

SMILES,CC50 [1],EC50 [2],further results
CCN(CC)CCCC(C)Nc1c2ccc(Cl)cc2nc2ccc(OC)cc12 (centres undefined) [QUINACRINE],2.34 µM,–,–
COc1ccc(N2C(=O)CN(Cc3ccccc3)C2=S)cc1OC,–,0.161 µM,–
COc1cc(F)ccc1CN1CC(=O)N(c2ccc(N(C)C)c(Cl)c2)C1=S,12.6 µM,0.011 µM,–
O=C1CN(Cc2ccccc2)C(=S)N1c1cc(Cl)ccc1F,–,> 10 µM,–
CC(C)NCC(O)COc1cccc2ccccc12 (centres undefined) [PROPRANOLOL],–,–,PPB [5]: 91.7%
O=C1CN(Cc2ccccc2)C(=S)N1c1ccc(F)c(Cl)c1,–,> 10 µM,–
COc1ccc(N2C(=O)CN(Cc3ccc(F)c(F)c3)C2=S)cc1OC,> 50 µM,0.115 µM,–
COc1ccc(N2C(=O)CN(Cc3ccc(F)cc3Cl)C2=S)cc1OC,36.8 µM,0.014 µM,–
COc1ccc(N2C(=O)CN(Cc3ccc(C)cc3)C2=S)cc1Cl,–,1.55 µM,–
COc1ccc(N2C(=O)CN(Cc3ccc(F)cc3F)C2=S)cc1OC,> 50 µM,0.033 µM,–
CN(C)c1ccc(N2C(=O)CN(Cc3ccccc3)C2=S)cc1Cl,–,0.016 µM,–
O=C1CN(Cc2ccc(F)cc2Cl)C(=S)N1c1ccc(N2CCCC2)c(Cl)c1,> 50 µM,0.009 µM,–
COc1ccc(N2C(=O)CN(Cc3ccc(F)c(F)c3)C2=S)cc1Cl,–,0.313 µM,–
COc1cc(F)ccc1CN1CC(=O)N(c2ccc(OC)c(OC)c2)C1=S,> 50 µM,0.107 µM,–
COc1ccc(N2C(=O)CN(Cc3ccc(F)cc3)C2=S)cc1Cl,–,0.052 µM,–
O=C1CN(Cc2ccccc2)C(=S)N1c1ccc(O)cc1,–,> 10 µM,–
COc1ccc(N2C(=O)CN(Cc3ccc(F)cc3[N+](=O)[O-])C2=S)cc1OC,> 50 µM,0.555 µM,–
COc1cc(N2C(=O)CN(Cc3ccccc3)C2=S)cc(OC)c1OC,–,> 10 µM,–
COc1cc(F)ccc1CN1CC(=O)N(c2ccc(N(C)C)c(OC)c2)C1=S,39.6 µM,0.011 µM,–
COc1ccc(N2C(=O)CN(Cc3ccc(F)cc3C(F)(F)F)C2=S)cc1Cl,–,0.924 µM,–
COc1ccc(N2C(=O)CN(Cc3ccc(F)cc3)C2=S)cc1OC,> 50 µM,0.049 µM,–
O=C(O)c1ccc(N2C(=O)CN(Cc3ccccc3)C2=S)cc1,–,> 10 µM,–
O=C1CN(Cc2ccccc2)C(=S)N1c1ccc(Cl)c(C(F)(F)F)c1,–,> 10 µM,–
